Data set [1] relates to Candida albicans. As to the kind of experiment: Antifungal activity against Candida albicans 580 infected in neutropenic ICR/Swiss mouse candidiasis model assessed as dose required to maintain […] of 3.81 +/- 0.33 log10CFU per kidney administered intraperitoneally every 24 hrs up to 4 days measured per 24 hrs. Format: functional. An outline of the steps:
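Neutropenic mice (cyclophosphamide sc on days −4, −1 and +2) were infected iv 2 h before therapy. Five total doses from 0.078 to 20 mg/kg/24 h were given ip q24h for 4 days, three mice per regimen. Kidney CFU were measured at the end of therapy. Static and 1-log-kill doses were derived from a Hill sigmoid dose-effect fit.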

The test system of data set [2] is Mus musculus. Put plainly: Cmax in serum of neutropenic ICR/Swiss mouse candidiasis model at 80 mg/kg, ip up to 4 hrs by reverse-phase high-pressure liquid chromatography. Format: ADME, organism-based. Further details: dose 80 mg/kg, route intraperitoneal. The settings on record: in vivo. An outline of the steps:
(§1)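 Infected neutropenic ICR/Swiss mice given single ip doses (5, 20 or 80 mg/kg; 0.2 ml); serum from three isoflurane-anaesthetised mice at 1, 4, 8, 12, 24 and 48 h, stored at −80°C, assayed by reverse-phase HPLC with fluorescence detection, loratadine internal standard, linear 10–50,000 ng/ml. Noncompartmental analysis; half-life by nonlinear least squares.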

The subject of data set [3] is Mus musculus. As to the kind of experiment: Cmax in serum of neutropenic ICR/Swiss mouse candidiasis model at 20 mg/kg, ip up to 4 hrs by reverse-phase high-pressure liquid chromatography. The data set is classed as ADME, organism-based. Also noted: dose 20 mg/kg, route intraperitoneal. The note with it: in vivo. An outline of the steps: as §1
Data set [4] concerns Nakaseomyces glabratus. Put plainly: Antifungal activity against Candida glabrata 33616 assessed as complete growth inhibition after 24 hrs by CLSI end point method. The note with it: Nakaseomyces glabratus, 33616, 24 h. Format: functional. The gist of the method: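 Two end points were read against the drug-free control well: partial growth inhibition (the CLSI end point) and complete inhibition. Run in duplicate on four separate occasions; the value is the mean. Drug stock was made in DMSO and diluted in 0.9% NaCl.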

For data set [5], the system named is Nakaseomyces glabratus. As to the kind of experiment: Antifungal activity against Candida glabrata 33616 infected in neutropenic ICR/Swiss mouse candidiasis model assessed as fungal count per kidney administered 2 hrs postinfection measured up to 48 hrs. The data set is classed as functional. The gist of the method: (§2)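 Female ICR/Swiss mice (23–27 g) made neutropenic with cyclophosphamide s.c. (150 mg/kg day −4, 100 mg/kg day −1, 100 mg/kg day +2). Infected by tail vein with 0.1 ml inoculum (~6.1 log10 CFU/ml). Kidneys of untreated mice were homogenised and plated on SDA for 24 h at 35°C. Growth over 48 h is given as log10 CFU/kidney.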

Data set [6] relates to Nakaseomyces glabratus. Put plainly: Antifungal activity against Candida glabrata 5376 infected in neutropenic ICR/Swiss mouse candidiasis model assessed as fungal count per kidney administered 2 hrs postinfection measured up to 48 hrs. The data set is classed as functional. The gist of the method: as §2

Values after ≈ are worked out from the molar mass of the structure shown. Starred links: 1 amine or outer side, 2 acyl side, 3 side chain; linkers in the order of their positions; H or OH if unused. Positions of bridges follow the written chain, without caps; N, C: chain ends. Non-standard residues stand in square brackets, D forms with d. Residues, ends and D or L forms follow the SMILES beside them. *: point of attachment. pTerphenylCO(4''-OnC5H11) = CCCCCOc1ccc(-c2ccc(-c3ccc(C(=O)*)cc3)cc2)cc1; Orn(4R-OH,5R-OH) = O=C([C@H](C[C@@H](O)[C@@H](O)N[*:3])N[*:1])[*:2]; hTyr(3S-OH,4S-OH) = N[C@H](C(=O)O)[C@H](O)[C@@H](O)c1ccc(O)cc1; Pro(3S-OH,4S-Me) = C[C@H]1CN[C@H](C(=O)O)[C@H]1O; Hyp = O=C(O)[C@@H]1C[C@@H](O)CN1

As a reminder, the Cmax is the peak of the concentration-time curve. Usually MIC stands for the lowest concentration that inhibits growth of the organism.

For `CCCCCOc1ccc(-c2ccc(-c3ccc(C(=O)N[C@H]4C[C@@H](O)[C@@H](O)NC(=O)[C@@H]5[C@@H](O)[C@@H](C)CN5C(=O)[C@H]([C@@H](C)O)NC(=O)[C@H]([C@H](O)[C@@H](O)c5ccc(O)cc5)NC(=O)[C@@H]5C[C@@H](O)CN5C(=O)[C@H]([C@@H](C)O)NC4=O)cc3)cc2)cc1` [ANIDULAFUNGIN] ({pTerphenylCO(4''-OnC5H11)}-[Orn(4R-OH,5R-OH)]T[Hyp][hTyr(3S-OH,4S-OH)]T[Pro(3S-OH,4S-Me)]; lactam 1-C), in data set [1], the Activity was determined as 0.94 mg/kg. Moreover, the figures for the Cmax in data set [2] and in data set [3] were 60000 ng/mL and 24000 ng/mL, respectively. For the same molecule, the MIC in data set [4] is 2 µg/mL (≈ 1.75 µM). In addition, the log10cfu in data set [5] was found to be 1.81; in data set [6], 2.1.

The values are drawn from ChEMBL document CHEMBL1153564 (Antimicrob Agents Chemother, 2008).
